In ChEMBL document CHEMBL2331349, “Discovery of olmesartan hexetil: a new potential prodrug of olmesartan” (Bioorg Med Chem Lett, 2013):

Experiments:
[1] = test system: Rattus norvegicus; experiment: AUClast in Sprague-Dawley rat assessed as olmesartan at 20 mg/kg, po; format: ADME, organism-based, Plasma; set-up: time 0 - last, dose 20 mg/kg, route oral; details: in vivo
Summary of the method: (§1)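 Male Sprague-Dawley rats (n = 4) dosed orally by feeding tube, 20 mg/kg as olmesartan. Carotid artery blood drawn at 0, 0.5, 1, 2, 3, 4, 6, 8, 10 h; plasma stored until analysis. Olmesartan measured by modified LC–MS/MS. Non-compartmental analysis; AUClast by trapezoidal rule; Tmax given as median (range), others mean ± SD.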

[2] = Half life in simulated gastric juice at 1 uM; format: physicochemical
Summary of the method: (§2)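 Substrate added from acetonitrile stock to rat plasma or simulated gastric juice, 1 µM final, 37 °C. Samples at 0, 15, 30, 60, 120 min quenched with twofold cold acetonitrile containing internal standard, centrifuged, supernatant analysed by LC–MS/MS. Half-life reported as mean of duplicate experiments.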

[3] = Half life in rat liver microsomes at 1 uM; format: ADME, Microsome
Summary of the method: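 Incubation with rat liver microsomes, 0.5 mg/mL total protein, 1.2 mM NADPH, 100 mM phosphate buffer pH 7.4. Substrate added from acetonitrile stock to 1 µM final, 37 °C. Samples at 0, 15, 30, 60, 120 min quenched with twofold cold acetonitrile containing internal standard, centrifuged, supernatant by LC–MS/MS. Mean of duplicate experiments.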

[4] = test system: Rattus norvegicus; experiment: Tmax in Sprague-Dawley rat assessed as olmesartan at 20 mg/kg, po; format: ADME, organism-based; set-up: dose 20 mg/kg, route oral; details: in vivo; summary of the method: as §1
[5] = test system: Rattus norvegicus; experiment: Cmax in Sprague-Dawley rat assessed as olmesartan at 20 mg/kg, po; format: ADME, organism-based; set-up: dose 20 mg/kg, route oral; details: in vivo; summary of the method: as §1
[6] = Half life in rat plasma at 1 uM; format: ADME, cell-free; summary of the method: as §2

Row | AUClast [1] [ng·h/mL] | half-life at 1 µM [2] [min] | half-life at 1 µM [3] [min] | Tmax [4] [min] | Cmax [5] [ng/mL] | half-life at 1 µM [6] [min] | SMILES
1 | 3013.8 | 390 | 2.77 | 54 | 1374.7 | 1.54 | CCCc1nc(C(C)(C)O)c(C(=O)OC(C)OC(=O)OC2CCCCC2)n1Cc1ccc(-c2ccccc2-c2nnn[nH]2)cc1 (stereo not given) [OLMESARTAN HEXETIL]
2 | 501.9 | > 1000 |  | 60 | 153.6 |  | CCCc1nc(C(C)(C)O)c(C(=O)OCc2oc(=O)oc2C)n1Cc1ccc(-c2ccccc2-c2nnn[nH]2)cc1 [OLMESARTAN MEDOXOMIL]
